According to ChEMBL document CHEMBL1154309, “Cytotoxic diterpenoids from Croton argyrophylloides” (J Nat Prod, 2009):

Experiments:
HL-60 = test: Cytotoxicity against human HL60 cells after 69 hrs by MTT assay; assay type: functional, cell-based; details: HL-60, 69 h
Summary of the method: (§1)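 Tumor lines from NCI, kept in RPMI 1640 with 10% FBS, 2 mM glutamine, penicillin/streptomycin, 37 °C, 5% CO2. Seeded at 0.7 × 10^5 cells/well (adherent) or 0.3 × 10^6 cells/well (suspension). Compounds at 0.078-5 µg/mL in DMSO (final below 0.1%), 69 h, then MTT 0.5 mg/mL for 3 h. Formazan dissolved in DMSO, A595. Triplicates; IC50 by nonlinear regression.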

MDA-MB-435 = test: Cytotoxicity against human MDA-MB-435 cells after 69 hrs by MTT assay; assay type: functional, cell-based; details: MDA-MB-435, 69 h; summary of the method: as §1
SF-295 = test: Cytotoxicity against human SF295 cells after 69 hrs by MTT assay; assay type: functional, cell-based; details: SF-295, 69 h; summary of the method: as §1
HCT-8 = test: Cytotoxicity against human HCT8 cells after 69 hrs by MTT assay; assay type: functional, cell-based; details: HCT-8, 69 h; summary of the method: as §1
PBMC = test: Cytotoxicity against human PBMC after 72 hrs by alamar blue assay; assay type: cell-based
Summary of the method: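 PBMC isolated from heparinized blood of healthy nonsmoking donors by Ficoll-Hypaque gradient. Cells at 3 × 10^5 cells/mL in RPMI 1640 with 20% FBS, 37 °C, 5% CO2, phytohemagglutinin 3% added at the start. Compounds added after 24 h at 0.078-5 µg/mL in DMSO (final below 0.1%), exposure 72 h. Alamar Blue added for the last 24 h; absorbance read at 570 and 595 nm, expressed as % reduced versus control.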

[1] = Hemolytic activity in mouse erythrocytes at 200 ug/ml after 1 hr by spectrophotometer; assay type: ADME, cell-based; details: erythrocyte
Summary of the method: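 Mouse erythrocytes as a 2% suspension in 0.85% NaCl with 10 mM CaCl2. Compounds tested at 0.78-200 µg/mL; 1% DMSO served as negative control and 0.2% Triton X-100 set 100% hemolysis. After 1 h at room temperature and centrifugation, released hemoglobin in the supernatant measured at 540 nm absorbance.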

SMILES: C=C1C(=O)O[C@@]23CC[C@H]4[C@@](C)(CCC[C@]4(C)C(=O)O)[C@@H]2CC[C@@H]1C3 (relative stereo)
- IC50 (HL-60): 8.2 µM
- IC50 (MDA-MB-435): > 10 µM
- IC50 (SF-295): > 10 µM
- IC50 (HCT-8): 5.2 µM
- IC50 (PBMC): > 10 µM
- Activity [1]: Not Active

SMILES: COc1cccc2c1C(=O)c1c(O)c3c(c(O)c1C2=O)C[C@@](O)(C(=O)CO)C[C@@H]3O[C@H]1C[C@H](N)[C@H](O)[C@H](C)O1 [DOXORUBICIN]
- IC50 (HL-60): 0.05 µM
- IC50 (MDA-MB-435): 1.67 µM
- IC50 (SF-295): 0.37 µM
- IC50 (HCT-8): 0.09 µM
- IC50 (PBMC): 0.5 µM

SMILES: C=C(C(=O)OC)C1C[C@H](OC(C)=O)C2=C(CC[C@@H]3[C@@](C)(C(=O)OC)C(=O)CC[C@@]23C)[C@@H]1OC(C)=O (relative stereo) [ABIETANE]
- IC50 (HL-60): > 10 µM
- IC50 (MDA-MB-435): > 10 µM
- IC50 (SF-295): > 10 µM
- IC50 (HCT-8): > 10 µM
- IC50 (PBMC): > 10 µM
- Activity [1]: Not Active

SMILES: C=C1C(=O)[C@@]23CC[C@H]4[C@@](C)(CCC[C@]4(C)C(=O)O)[C@@H]2CC[C@@H]1C3
- IC50 (HL-60): 2 µM
- IC50 (MDA-MB-435): 4.2 µM
- IC50 (SF-295): 3.7 µM
- IC50 (HCT-8): 1.5 µM
- IC50 (PBMC): > 10 µM
- Activity [1]: Not Active
